Each block holds one molecule with its values, some of them ahead of it. The source made the active and inactive calls. No cut-off for these calls is given here.
How the values were obtained:
[1] = Protein binding in CD1 mouse plasma after 2 hrs by HPLC analysis relative to control; type: ADME, cell-free; conditions: for fraction unbound at 2 h: CD1, mouse, read-out: PPB; for PPB: mouse, 2 h
In short: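 Rapid equilibrium dialysis with compound at 100 µM final in pooled CD-1 mouse plasma, naproxen as control. Incubated 37 °C for 2 h at 800 rpm. Samples matrix-matched, extracted with cold MeCN/H2O (90:10) containing caffeine internal standard, and quantified by HPLC-MS/MS. %free = buffer/plasma chamber concentration × 100; %bound = 100 − %free.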

[2] = biological target: T1, Fucose-binding lectin PA-IIL (Pseudomonas aeruginosa (strain ATCC 15692 / DSM 22644 / CIP 104116 / JCM14847 / LMG 12228 / 1C / PRS 101 / PAO1), UniProt Q9HYN5); assay: Inhibition of N-(fluorescein-5-yl)-N'-(alpha-L-fucopyranosyl ethylen)thiocarbamide binding to Pseudomonas aeruginosa PAO1 LecB incubated for 22 to 24 hrs by fluorescence polarization assay
Target sequence in this assay (Q9HYN5 whole entry): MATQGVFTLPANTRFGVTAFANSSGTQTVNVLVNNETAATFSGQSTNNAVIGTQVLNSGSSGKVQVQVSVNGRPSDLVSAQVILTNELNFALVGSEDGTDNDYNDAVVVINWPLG

[3] = biological target: T1, Fucose-binding lectin PA-IIL; assay: Inhibition of N-(fluorescein-5-yl)-N'-(alpha-L-fucopyranosyl ethylen)thiocarbamide binding to Pseudomonas aeruginosa PA14 LecB incubated for 22 to 24 hrs by fluorescence polarization assay
Target sequence in this assay (Q9HYN5 1-115): as the sequence (Q9HYN5 whole entry) above

Pseudomonas aeruginosa [4] = assay: Antibiofilm activity against Pseudomonas aeruginosa PA14 transfected with pMP7605 plasmid at 100 uM after 48 hrs by fluorescence based confocal light microscopic analysis relative to control; type: functional; conditions: PA14, 48 h
In short: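 P. aeruginosa PA14 wild type carrying the mCherry plasmid pMP7605 was grown overnight in LB at 37 °C, then diluted to OD600 0.02 in M63 minimal medium. Compound (100 µM final, from DMSO stock) was added and cultures incubated 48 h at 30 °C. Biofilm biomass was quantified by confocal laser scanning microscopy versus DMSO control; means ± SD of three independent assays, Student's t test.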

[5] = Intrinsic clearance in C57BL/6J mouse liver microsomes at 1 uM preincubated for 10 mins followed by NADPH addition and measured up to 45 mins by LC-MS/MS analysis; type: ADME, Microsome; conditions: 0.75 h
In short: (§1)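 Compound at 1 µM in 0.1 M phosphate buffer pH 7.4 with liver microsomes at 0.5 mg/mL. Preincubated 10 min, then started with an NADPH regenerating system. Sampled at 1–45 min at 37 °C and quenched in MeCN with internal standard. Supernatant analyzed by LC-MS/MS. CLint = −slope of ln(peak area ratio) vs time × 1000/protein concentration. CYP marker substrates served as quality control.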

Pseudomonas aeruginosa [6] = assay: Antibacterial activity against Pseudomonas aeruginosa PA14 transfected with pMP7605 plasmid at 100 uM after 23 hrs by fluorescence based confocal light microscopic analysis; type: functional, organism-based
[7] = Stability in mouse plasma at 25 uM measured up to 120 mins by HPLC-MS analysis; type: ADME, cell-free; conditions: 2 h
In short: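 Compound from DMSO added to mouse plasma (pH 7.4, 37 °C) at 25 µM final. Incubated 0, 15, 30, 60, 90 and 120 min at 37 °C. Aliquots extracted with methanol containing internal standard and analyzed by HPLC-MS, normalized to internal standard and time 0. Procaine and propoxycaine served as unstable controls, procainamide (250 µM) as stable control. At least three independent repeats.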

HepG2 [8] = assay: Cytotoxicity against human HepG2 cells assessed as reduction in cell viability up to 100 uM after 24 hrs by MTT assay; type: cell-based; conditions: hepg2, 24 h
In short: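 Hep G2 cells grown in DMEM with 10% heat-inactivated FCS at 37 °C, 5% CO2, seeded and grown to 75% confluency. Exposed to 0.01–100 µM compound (DMSO stock diluted in PBS, final DMSO 0.1%) for 24 h. Washed, then MTT at 1 mg/mL final for 3 h. Solubilized in 0.04 M HCl/2-propanol, read at 560 nm with 670 nm reference. Normalized as (A−B)/(C−B), with B the Triton X-100 (0.5%) control and C the vehicle control. At least three assays.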

[9] = Intrinsic clearance in human liver microsomes at 1 uM preincubated for 10 mins followed by NADPH addition and measured up to 45 mins by LC-MS/MS analysis; type: ADME, Microsome; conditions: 0.75 h; in short: as §1
[10] = Half life in CD1 mouse plasma at 10 mg/kg, po or ip after 24 hrs; type: ADME, organism-based
[11] = Solubility of compound in TBS/Ca containing 1% DMSO at 1 mM; conditions: 1000 µM
HepG2 [12] = assay: Cytotoxicity against human HepG2 cells assessed as cell viability at 100 uM after 24 hrs by MTT assay relative to control; type: cell-based; conditions: hepg2, 24 h
In short: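 Hep G2 cells in DMEM + 10% FCS were grown to 75% confluency, then exposed to compound (0.01–100 µM, 0.1% DMSO final) for 24 h at 37 °C, 5% CO2. MTT was added at 1 mg/mL final for 3 h and solubilised in 0.04 M HCl/2-propanol; A560 read with 670 nm reference. Normalised (A−B)/(C−B) to 0.5% Triton X-100 and vehicle controls; SD of ≥3 assays.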

fraction unbound at 2 h [1]: 0.3 to 0.4
Structure (SMILES): CO[C@H]1O[C@H](CNS(=O)(=O)c2c(C)cc(C)cc2C)[C@@H](O)[C@H](O)[C@@H]1O

Structure (SMILES): Cc1ccsc1S(=O)(=O)NC[C@H]1O[C@@H](C)[C@@H](O)[C@@H](O)[C@@H]1O
IC50 [2]: 1320 nM
IC50 [3]: 200 nM

Structure (SMILES): Cc1cc(S(=O)(=O)NC[C@H]2O[C@@H](C)[C@@H](O)[C@@H](O)[C@@H]2O)c(C)s1
inhibition at 100 µM (Pseudomonas aeruginosa [4]): > 80%
Intrinsic clearance (CLint) [5]: < 10 µL/min/mg
fraction unbound at 2 h [1]: 0.3 to 0.4
Activity (Pseudomonas aeruginosa [6]): inactive
Stability [7]: Stable
Activity (HepG2 [8]): Non-Toxic
Intrinsic clearance (CLint) [9]: < 10 µL/min/mg

Structure (SMILES): C[C@@H]1O[C@H](CNS(=O)(=O)c2ccn(C)n2)[C@@H](O)[C@H](O)[C@@H]1O
IC50 [2]: 7010 nM
IC50 [3]: 730 nM

Structure (SMILES): C[C@@H]1O[C@H](CNS(=O)(=O)c2ccc(/C=C\c3ccccc3)s2)[C@@H](O)[C@H](O)[C@@H]1O
IC50 [2]: 2320 nM
IC50 [3]: 440 nM

Intrinsic clearance (CLint) [5]: < 10 µL/min/mg
fraction unbound at 2 h [1]: 0.3 to 0.4
Stability [7]: Stable
Intrinsic clearance (CLint) [9]: < 10 µL/min/mg
Structure (SMILES): Cc1oncc1S(=O)(=O)NC[C@H]1O[C@@H](C)[C@@H](O)[C@@H](O)[C@@H]1O
Activity (HepG2 [8]): Non-Toxic

PPB [1]: 73%
half-life [10]: 17 min
Structure (SMILES): Cc1cc(C)c(S(=O)(=O)NC[C@H]2O[C@@H](C)[C@@H](O)[C@@H](O)[C@@H]2O)c(C)c1

Structure (SMILES): Cc1cccc(C#Cc2ccc(S(=O)(=O)NC[C@H]3O[C@@H](C)[C@@H](O)[C@@H](O)[C@@H]3O)s2)c1
IC50 [2]: 1720 nM
IC50 [3]: 300 nM

Structure (SMILES): Cc1csc(S(=O)(=O)NC[C@H]2O[C@@H](C)[C@@H](O)[C@@H](O)[C@@H]2O)c1
IC50 [2]: 2550 nM
IC50 [3]: 320 nM

Structure (SMILES): Cc1ccc(S(=O)(=O)NC[C@H]2O[C@@H](C)[C@@H](O)[C@@H](O)[C@@H]2O)s1
Intrinsic clearance (CLint) [5]: 10 µL/min/mg
IC50 [2]: 3530 nM
fraction unbound at 2 h [1]: 0.3 to 0.4
Stability [7]: Stable
Activity (HepG2 [8]): Non-Toxic
IC50 [3]: 560 nM
Intrinsic clearance (CLint) [9]: < 10 µL/min/mg

Structure (SMILES): Cc1cc(S(=O)(=O)NC[C@H]2O[C@@H](C)[C@@H](O)[C@@H](O)[C@@H]2O)c(C(F)(F)F)o1
IC50 [2]: 3470 nM
IC50 [3]: 460 nM

Structure (SMILES): C[C@@H]1O[C@H](CNC(=O)c2ccccc2)[C@@H](O)[C@H](O)[C@@H]1O
IC50 [2]: 8730 nM
IC50 [3]: 3540 nM

Structure (SMILES): C[C@@H]1O[C@H](CNS(=O)(=O)c2ccsc2)[C@@H](O)[C@H](O)[C@@H]1O
IC50 [2]: 1850 nM
IC50 [3]: 590 nM

Structure (SMILES): C[C@@H]1O[C@H](CNC(=O)c2cc3ccccc3o2)[C@@H](O)[C@H](O)[C@@H]1O
IC50 [2]: 10200 nM
IC50 [3]: 2410 nM

Structure (SMILES): C[C@@H]1O[C@H](CNS(=O)(=O)c2ccc(C#CCCc3ccccc3)s2)[C@@H](O)[C@H](O)[C@@H]1O
IC50 [2]: 3130 nM
IC50 [3]: 400 nM

Structure (SMILES): CCc1ccc(S(=O)(=O)NC[C@H]2O[C@@H](C)[C@@H](O)[C@@H](O)[C@@H]2O)s1
IC50 [2]: 4020 nM
IC50 [3]: 380 nM

fraction unbound at 2 h [1]: 0.3 to 0.4
Structure (SMILES): CO[C@H]1O[C@H](CNS(=O)(=O)c2cccs2)[C@@H](O)[C@H](O)[C@@H]1O

Structure (SMILES): C[C@@H]1O[C@H](CNS(=O)(=O)c2ccco2)[C@@H](O)[C@H](O)[C@@H]1O
IC50 [2]: 3150 nM
IC50 [3]: 460 nM

Structure (SMILES): COc1ccc(C#Cc2ccc(S(=O)(=O)NC[C@H]3O[C@@H](C)[C@@H](O)[C@@H](O)[C@@H]3O)s2)cc1
IC50 [2]: 1750 nM
IC50 [3]: 280 nM

Structure (SMILES): C[C@@H]1O[C@H](CNS(=O)(=O)c2ccc(Br)s2)[C@@H](O)[C@H](O)[C@@H]1O
IC50 [2]: 3310 nM
IC50 [3]: 570 nM

Structure (SMILES): Cc1ccccc1C#Cc1ccc(S(=O)(=O)NC[C@H]2O[C@@H](C)[C@@H](O)[C@@H](O)[C@@H]2O)s1
IC50 [2]: 1620 nM
IC50 [3]: 270 nM

solubility [11]: Insoluble
Structure (SMILES): C[C@@H]1O[C@H](CNC(=O)c2ccc(-c3ccccc3)s2)[C@@H](O)[C@H](O)[C@@H]1O

Structure (SMILES): C[C@@H]1O[C@H](CNS(=O)(=O)c2ccc(C#Cc3ccccc3)s2)[C@@H](O)[C@H](O)[C@@H]1O
inhibition at 100 µM (Pseudomonas aeruginosa [4]): > 90%
Intrinsic clearance (CLint) [5]: < 10 µL/min/mg
Activity (HepG2 [12]): 64%
fraction unbound at 2 h [1]: 0.3 to 0.4
Activity (Pseudomonas aeruginosa [6]): inactive
Stability [7]: Stable
Intrinsic clearance (CLint) [9]: < 10 µL/min/mg

Structure (SMILES): Cc1ccc(C#Cc2ccc(S(=O)(=O)NC[C@H]3O[C@@H](C)[C@@H](O)[C@@H](O)[C@@H]3O)s2)cc1
IC50 [2]: 1720 nM
IC50 [3]: 350 nM

PPB [1]: 81%
half-life [10]: 34 min
Structure (SMILES): C[C@@H]1O[C@H](CNS(=O)(=O)c2cccs2)[C@@H](O)[C@H](O)[C@@H]1O

Intrinsic clearance (CLint) [5]: < 10 µL/min/mg
Stability [7]: Stable
Intrinsic clearance (CLint) [9]: < 10 µL/min/mg
Structure (SMILES): C[C@@H]1O[C@H](CNS(=O)(=O)c2cc(Cl)c(Cl)s2)[C@@H](O)[C@H](O)[C@@H]1O
Activity (HepG2 [8]): Non-Toxic
